Dynein transport = inhibitors of GR-EGFP nuclear translocation, primary screen, dynein cargo transport inhibitor project, imaging, high-content, 3617.4 mouse cells; 220,000 tested, 0.47% active; test concentration mostly 20 µM; stimulated with dexamethasone, 1 µM; active compounds read low; AID 1381, 2008; z-score, hits read low;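 active = plate z-score of nuclear minus cytoplasmic receptor signal below a set negative limit, without overly bright fluorescence or cell loss, cut at about -3.5 in these data, passing the limit was not always enough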;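 note: z-score of nuclear minus cytoplasmic ring GR-EGFP intensity difference per well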
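Also added – dexamethasone, 1.0 µM final · Buffer or medium – tet-free, stripped-serum medium · Schedule – induction 48 h, compound 1 h, agonist 30 min · Detection – formaldehyde fixation, Hoechst nuclear stain, 10x automated fluorescence imaging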
Autophagy HCS = autophagy modulators in MEF cells, primary screen, imaging, high-content, MEF GFP-LC3 | MEF GFP-LC3 puncta imaging; test concentration mostly 10 µM | calls only at 10 µM (by protocol) | 190,000 tested, 0.98% active | AID 463193, 2010;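 active = percentage of spot-positive cells more than 3 SD above its plate mean, without a fluorescence outlier flag or 80% toxicity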
HCT116 bCat-KO = primary screen for growth suppressors in beta-catenin knockout HCT116 cells (colon tumor, human) | HCT116 beta-catenin knockout viability, CellTiter-Glo, 60 h; active compounds read low | viability, % at 10 µM | 140,000 tested, 1.5% active | AID 818, 2007;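 active = viability at or under a set limit, the compound median less 4 SD, cut at about 6% in these data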
L major viab = Leishmania major promastigote growth inhibition, primary screen; Leishmania major promastigotes, resazurin fluorescence viability; inhibition, % at 10 µM; 200,000 tested, 9% active; in the data active = inhibition above about 50%;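 note: promastigotes grown with compound for 44 hours at 28 °C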
PTEN del growth = growth suppression of PTEN-null HCT116, primary screen, cell-based, CellTiter-Glo. HCT116 PTEN-null viability, 60 h; active compounds read low. viability, % at 10 µM. 140,000 tested, 1.2% active. AID 827, 2007;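 active = viability at or below a set limit, 4 SD under the median of all tested compounds, cut at about 3.7% in these data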;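 note: PTEN knockout HCT116 line with beta catenin targeted HCT116 as companion control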
Of the large screens only hits and unclear results are named; the others gave an inactive call. In the library only some 9.2% were active in any assay of this set; here they are far more common.

O=C(/C=C/c1ccc(Br)cc1)c1ccc(NC2=NCCCS2)cc1	HCT116 bCat-KO 3.2, L major viab 100, PTEN del growth 2.4
Cc1nc(SCC2(C)CC2(Cl)Cl)n[nH]1 (stereo not drawn)	none (no result: HCT116 bCat-KO, PTEN del growth)
CCC(C)N(C(=O)COC(=O)Cc1n[nH]c(=O)c2ccccc12)C1CCS(=O)(=O)C1 (stereo not drawn)	none
COc1ccc(S(=O)(=O)N2CCCC(C(=O)Nc3cccc(C(C)=O)c3)C2)cc1 (stereo not drawn)	L major viab 58
CC1CCCN(CCOc2ccc3ccccc3c2Br)C1 (stereo not drawn)	L major viab 88 (no result: HCT116 bCat-KO, PTEN del growth)
CC1CCCCC1NC(=S)NC(=O)c1sc2ccccc2c1Cl (stereo not drawn)	none (no result: HCT116 bCat-KO, PTEN del growth)
c1ccc(-c2ccccc2OCc2nnc3n2CCC3)cc1	none (no result: HCT116 bCat-KO, PTEN del growth)
O=C(CCNS(=O)(=O)c1ccc(Br)s1)Nc1ccc(Cl)cc1	L major viab 81
CCN(CC)c1ccc(S(=O)(=O)N(CC)CC)cc1NC(=O)C1CCCC1	L major viab 61.0 (no result: HCT116 bCat-KO, PTEN del growth)
COc1ccccc1N1C(=O)c2cccc3c(C(=O)O)ccc(c23)C1=O	none
O=C(c1ccc([N+](=O)[O-])cc1)N(Cc1ccc(Cl)cc1Cl)N1C(=O)CCCC1=O	none
CSc1nc(C)c(Cc2c(F)cccc2Cl)c(=O)[nH]1	none (no result: Autophagy HCS, HCT116 bCat-KO, L major viab, PTEN del growth)
Nc1nnc(/C=C/c2ccccc2Cl)s1	none (no result: Autophagy HCS, HCT116 bCat-KO, L major viab, PTEN del growth)
O=C(NCC1CCCO1)/C(=C\c1cccc([N+](=O)[O-])c1)NC(=O)c1ccccc1 (stereo not drawn)	none (no result: HCT116 bCat-KO, PTEN del growth)
Cc1cc2ccccn2c1C(=O)c1ccc(NN)c([N+](=O)[O-])c1	none (no result: HCT116 bCat-KO, PTEN del growth)
CCOC(=O)NNc1ccccc1	none (no result: Autophagy HCS, HCT116 bCat-KO, L major viab, PTEN del growth)
CC(=O)Nc1ccc(S(=O)(=O)Nc2ccc(C)c([N+](=O)[O-])c2)cc1	none (no result: HCT116 bCat-KO, PTEN del growth)
Cc1cccc(NC(=O)CSc2nnc(CNC(=O)c3ccc(S(=O)(=O)N(C)C)cc3)n2-c2ccccc2)c1	L major viab 55
O=C(Cc1cnc2ncnn2c1)N1CCc2c([nH]c3ccccc23)C1c1ccccn1 (stereo not drawn)	none (no result: HCT116 bCat-KO, PTEN del growth)
O[C@@H](CNC[C@H](O)c1ccccc1)c1ccccc1	none
CSc1ccc(CNc2nc3ccccc3n3cnnc23)cc1	none (no result: Autophagy HCS, HCT116 bCat-KO, L major viab, PTEN del growth)
Cc1ccc(/C=C2\C(=O)ON=C2c2ccccc2)o1	none (no result: HCT116 bCat-KO, PTEN del growth)
CCn1c(=O)c([N+](=O)[O-])c(NCC(O)c2ccccc2)c2ccccc21 (stereo not drawn)	L major viab 100
CC1CCCCC1NCC(=O)NCc1ccc(F)cc1 (stereo not drawn)	none (no result: HCT116 bCat-KO, PTEN del growth)
c1ccc(C2c3[nH]c4ccccc4c3CCN2Cc2cccn2-c2ccccn2)nc1 (stereo not drawn)	none (no result: Autophagy HCS, HCT116 bCat-KO, L major viab, PTEN del growth)
CC1CCC(NC(=O)C(NC(=O)c2ccccc2)C(C)C)CC1 (stereo not drawn)	none (no result: HCT116 bCat-KO, PTEN del growth)
O=c1c2ccccc2nc(N/N=C/c2c(O)ccc3ccccc23)n1O	L major viab 99.9
COC(=O)C1CCN(c2ccc(Cl)nn2)CC1	none (no result: HCT116 bCat-KO, PTEN del growth)
COc1ccc(OC)c(N2CC(O)=C(c3nc4ccccc4s3)C2=N)c1	none
CC(C)(C)C1CCC(OC(=O)CN2CCCCC2)CC1 (stereo not drawn)	none (no result: Autophagy HCS, HCT116 bCat-KO, L major viab, PTEN del growth)
Cc1ccc(NC(=O)C2CC(=O)N/C(=N/N=C/c3ccco3)S2)cc1 (stereo not drawn)	L major viab 58
COC(=O)c1c(NC(=O)Cc2cccs2)sc2c1CCC(C)C2 (stereo not drawn)	none
Cc1nc2c3ccccc3n(Cc3ccccc3F)c2s1	L major viab 56
CCN(CC)S(=O)(=O)c1ccc(OC)c(NS(=O)(=O)c2cccc(C(=O)O)c2)c1	none (no result: HCT116 bCat-KO, PTEN del growth)
COc1cccc(C(=O)Nc2nc(-c3ccc(S(=O)(=O)N4CCOCC4)cc3)cs2)c1	L major viab 92
CCOc1ccc(C(c2nnnn2Cc2ccccc2)N2CCN(C(=O)c3ccco3)CC2)cc1 (stereo not drawn)	none (no result: HCT116 bCat-KO, PTEN del growth)
CCCN1C(=O)/C(=C\C=C2/Sc3ccccc3N2CC)SC1=S	none (no result: HCT116 bCat-KO, PTEN del growth)
Cn1nc(-c2ccccn2)nc2c(=O)n(C)c(=O)nc1-2	none (no result: Autophagy HCS, HCT116 bCat-KO, L major viab, PTEN del growth)
CC1CN(c2ccc(C(=O)c3ccccc3C(=O)O)cc2[N+](=O)[O-])CC(C)O1 (stereo not drawn)	none (no result: HCT116 bCat-KO, PTEN del growth)
Cc1cc(C(C)(C)C)cc(C)c1S(=O)(=O)N1CC(=O)Nc2ccccc21	none (no result: Autophagy HCS, HCT116 bCat-KO, L major viab, PTEN del growth)
CC(C)Sc1cc(N2CCOCC2)nc(-c2ccc(Cl)cc2)n1	none
COc1ccc(Nc2nc(Nc3ccc(OC)cc3)nc(-n3[nH]c(=O)c(C)c3C)n2)cc1	L major viab 100.5
O=C1C2C3c4ccccc4C(c4ccccc43)C2C(=O)N1c1ccncc1 (stereo not drawn)	Autophagy HCS active (no result: HCT116 bCat-KO, PTEN del growth)
O=C(Nc1ccccc1N1CCOCC1)c1ccccc1NS(=O)(=O)c1ccc(F)c(F)c1	none (no result: PTEN del growth)
COc1ccc(NC(=O)CCN2C(=O)c3ccc([N+](=O)[O-])cc3C2=O)c(OC)c1	L major viab 89.9
CCOc1cc(NC(=S)NCCCN2CCOCC2)c(OCC)cc1NC(=O)c1cccs1	Autophagy HCS active (no result: HCT116 bCat-KO, PTEN del growth)
COc1ccc(-c2csc(/C(C#N)=C/Nc3cc4oc5ccccc5c4cc3OC)n2)cc1	Autophagy HCS active (no result: HCT116 bCat-KO, PTEN del growth)
O=C1c2cccc3c(N4CCCCC4)ccc(c23)C(=O)N1c1ccccn1	none
CC1(C)CC2(CCO1)OC(=O)CC2C(=O)Nc1ccccc1Cl (stereo not drawn)	none (no result: HCT116 bCat-KO, PTEN del growth)
CC(C)c1ccc(NC(=O)N2CCC(c3nc4ccccc4o3)CC2)cc1	none
COc1nccc(C(F)(F)F)c1C(=O)Nc1ccc(Cl)cc1	none (no result: Autophagy HCS, HCT116 bCat-KO, L major viab, PTEN del growth)
CC1Cc2ccccc2N1S(=O)(=O)c1cccc(C(=O)N2CC(=O)Nc3ccccc32)c1 (stereo not drawn)	none (no result: Autophagy HCS, HCT116 bCat-KO, L major viab, PTEN del growth)
COC(=O)c1cc2c(ccn2-c2ccc(F)cc2)n1Cc1cccc(OC)c1	L major viab 98
CCOC(=O)c1sc(NC(=O)c2sccc2C)cc1C	L major viab 69.1
Clc1ccc(N/N=C/c2cccnc2)cc1	L major viab 62
C=CCNC(=O)c1ccc2c(=O)n(CCCN3CCCC3=O)c(=S)[nH]c2c1	none (no result: HCT116 bCat-KO, PTEN del growth)
CCOC(=O)c1csc(Nc2nc3ccc(F)cc3s2)n1	HCT116 bCat-KO 4.7, L major viab 95.5
O=C1Nc2ccccc2N(O)N1c1ccc(S(=O)(=O)N2CCOCC2)cc1	none
Cc1ccc(O)c(C(=O)c2cnc3c(c2)c(-c2ccc(F)cc2)c(C#N)c(=O)n3C)c1	L major viab 52.3 (no result: HCT116 bCat-KO, PTEN del growth)
O=C(CNC(=O)C1COc2ccccc2O1)N/N=C\c1cccc(O)c1 (stereo not drawn)	none
O=C(NCCN1CCOCC1)c1ccc2c(c1)N(Cc1c(F)cccc1Cl)C(=O)c1ccccc1S2	L major viab 100.0 (no result: HCT116 bCat-KO, PTEN del growth)
Cc1ccc2cc(CN(CCCN(C)C)C(=O)NCc3ccccc3)c(=O)[nH]c2c1C	none
COc1ccc(N(C(=O)/C=C/C(=O)Nc2cc(C)on2)C(C(=O)NC2CCCC2)c2ccccc2C)cc1 (stereo not drawn)	L major viab 97
CCOc1ccc(OCC)c(NS(=O)(=O)c2ccc3c(c2)CCN3C(=O)C2CCC2)c1	L major viab 99
CCOC(=O)c1cc(-c2ccc(C)cc2)n(CCC(=O)N2CCN(c3ccccn3)CC2)c1C	L major viab 90
CCCCNC1=CC(=O)C(=O)c2ccccc21	L major viab 99.7 (no result: HCT116 bCat-KO, PTEN del growth)
O=C(COc1ccc(Cl)cc1)N1CCN(C(=O)c2cccs2)CC1	none (no result: HCT116 bCat-KO, PTEN del growth)
O=C(COS(=O)c1ccccc1)Nc1cc(Cl)ccc1N1CCOCC1 (stereo not drawn)	none (no result: HCT116 bCat-KO, PTEN del growth)
CC1(C)CC2CC(C)(CN2S(=O)(=O)c2ccc(C(=O)Nc3ccc(Cl)c(S(=O)(=O)N4CCOCC4)c3)cc2)C1 (stereo not drawn)	L major viab 97
CCN1CCN(Cc2cccc(Oc3ccc(Cl)cc3)c2)CC1	L major viab 95.8
Cc1oc(-c2ccccc2)nc1C(=O)N1CCN(c2ccc(F)cc2)CC1	none (no result: HCT116 bCat-KO, PTEN del growth)

Compound activity deposited in PubChem BioAssay by several laboratories.
